In ChEMBL document CHEMBL4513216, “Probing the Open Global Health Chemical Diversity Library for Multistage-Active Starting Points for Next-Generation Antimalarials” (ACS Infect Dis, 2020):

Assay: Toxicity liver stage against HepG2, at 10uM
Type: cell-based
Design: test concentration 10 uM, cell line HepG2-A16-CD81EGFP
Details: human, HepG2-A16-CD81EGFP cells; read-out: INHIBITION
Procedure, shortened: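 Uninfected HepG2-A16-CD81EGFP cells, 3 × 10^3 per well, 1536-well, plated on prespotted compound at 10 μM final, parasite-free screening media added to match infected plates; puromycin 10 μM positive, DMSO 0.5% negative; run in parallel with 48 h PbLuc assay at 37 °C, 5% CO2; viability by CellTiter-Glo luminescence, normalized to controls.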

SMILES | cytotoxicity at 10 µM [%]
Cc1nnnn1-c1ccc(CC(=O)N2CCOCC(O)C2)cc1 (centres undefined) | -7.46
O=C1O[C@@H]2CN(Cc3ccccc3F)C[C@@H]2N1CCCN1CCOCC1 | -4.73
COCCN(Cc1cnn(C)c1)CC1CCOC1 (centres undefined) | -8.52
COCc1noc(CN2C(=O)OC[C@@H]2C(C)C)n1 | -11.8
CC1=C[C@@H](CN2CCN(C)CC2)[C@H](C(C)C)C[C@H]1Cc1nnc(C)o1 | -0.39
Cc1ccc(NC(=O)N2CCC(CO)(Nc3ccccc3)CC2)cc1 | -0.405
Cc1nccn1CC1CCCN(Cc2ccc(-c3cccnc3)cc2)C1 (centres undefined) | 2.97
Cc1cc(CN2CC3(CCN(C(=O)C4CC4)CC3)CC2C(=O)O)oc1C (centres undefined) | 1.1
c1ccc(OCCN2CCc3c(ncn3C3CC3)C2)cc1 | -10.3
Cc1nc(CN2Cc3nccn3CC(CN3CCOCC3)C2)cs1 (centres undefined) | 0.951
CCN(CC)C(=O)c1ccc(COc2ccccc2C#N)o1 | 1.96
CNS(=O)(=O)c1cccc(CNC(=O)NCC2CCOC2)c1 (centres undefined) | -9.97
CS(=O)(=O)CCC(=O)Nc1cnn(-c2ccccc2Cl)c1 | -6.66
CC1CN(C)CCN1C(=O)Nc1nc(-c2ccc[nH]2)cs1 (centres undefined) | -1.94
CSCC(=O)N1CCOC(c2nc(C(C)C)n[nH]2)C1 (centres undefined) | -4.99
Cc1nccn1CCC1CCCCN1Cc1ccc(O)cc1Cl (centres undefined) | -4.23
Cc1ccc(C(=O)N2CC[C@@H]3[C@H]2CCC(=O)N3CC2CC2)o1 | -0.419
O=C(Cc1ccsc1)N1CCCC(CNS(=O)(=O)Cc2ccccc2)C1 (centres undefined) | 4.24
CS(=O)(=O)N[C@@H]1CN(Cc2ccccc2)C[C@@H]2CCCO[C@@H]21 | 2.58
CCc1nc2n(n1)CC(NCCC(=O)Nc1cc(C)on1)CC2 (centres undefined) | -10
CCNC(=O)[C@@H]1C[C@H](N)CN1Cc1ccc(-c2ccccc2C#N)o1 | -38.2
O=C(c1ccccc1F)N(CCCO)S(=O)(=O)c1cccs1 | 4.95

SMILES | cytotoxicity at 10 µM [%]
CC(C)N(C)C[C@H]1OC[C@@H]2CCN(Cc3cccc(C#N)c3)C[C@@H]21 | 9.28
CC(C)=CCC/C(C)=C\CNCc1ccco1 | -12.6
COc1ccc(N(C(=O)c2ccccn2)C(C)C)cc1F | -1.26
OCC(O)CSCc1nnc(-c2cccc(F)c2)o1 (centres undefined) | 15.4
CC(C)Oc1cccc(Cc2nc3c([nH]2)CCCNC3=O)c1 | -12.9
CS(=O)(=O)N1Cc2ccccc2C2(CCN(C(=O)c3ccno3)CC2)C1 | 6.31
CCCc1ccc(C(=O)N2CCc3c(nc(N(C)C)[nH]c3=O)C2)cc1 | 8.7
COc1cccc2sc(OC3CN(C(=O)C4=COCCO4)C3)nc12 | 4.91
CC(=O)N1CCC(NC(=O)N(C)Cc2c(C)noc2C)CC1 | -6.33
Cc1oc(C(=O)O)cc1S(=O)(=O)Nc1cccc(-c2nccs2)c1 | -1.01
CN(C)c1cccc(C2CCN(c3ncccn3)CC2)n1 | -8.41
Cc1cc(N2CCCN(Cc3ccc(C)o3)CC2)ccn1 | -5.51
CCc1oc(C(=O)NC(C)c2ncn[nH]2)cc1CN1CCCC1 (centres undefined) | -5.92
CCc1[nH]ncc1C(=O)N1CCCN(Cc2cnn(C)c2)CC1 | 1.71
Cc1cccc(Nc2nccnc2C2CCCN(CC(=O)N(C)C)C2)n1 (centres undefined) | -3.03
Cn1cnc(-c2nc(C(=O)NCC3CCCO3)c3ccccn23)c1 (centres undefined) | -109
COc1ccc(C(=O)NC[C@H]2COCc3nc4cc(C)ccc4n32)cc1 | 2.52
Cc1cccc(S(=O)(=O)NCC2CCN(c3cnccn3)CC2)c1 | 7.99
Cc1cccc(CN2CCN(c3ncnc4[nH]cnc34)CC2CCO)n1 (centres undefined) | -3.09
O=C(NC1CCC(O)CC1)c1ccc2nc(-c3ccc(F)cc3)cn2c1 (centres undefined) | 1.31
Cc1ccc(C)c(CC(=O)NC2CCC(N3C(=O)CCC3=O)CC2)c1 (centres undefined) | -1.32
Cc1cc(NC(=O)NCCc2cccnc2)n(C)n1 | -3.86

SMILES | cytotoxicity at 10 µM [%]
COC(=O)c1cccn1C1CCN(C(=O)c2cc(C)ccc2O)CC1 | -3.22
COc1ccc(Cl)cc1NCc1nc2[nH]c(C)c(C)c(=O)n2n1 | 0.308
Cc1cccc(C2(C(=O)NCC(C)CN3CCCC3=O)CC2)c1 (centres undefined) | -0.89
COCCN1C[C@@H]2CN(C(=O)[C@H]3CCCO3)C[C@@H]2C1=O | 5.82
Cc1cc(F)ccc1C(=O)N1C[C@@H]2COC[C@]2(COCC2CC2)C1 | -146
Cc1ccc(C2CCCCCN2CCNS(C)(=O)=O)o1 (centres undefined) | 0.395
Cn1cccc1C(=O)N1CCC2(CC1)CN(S(C)(=O)=O)c1ccccc12 | 4.73
O=C(NCC1(O)CCC1)NC(c1cc(F)ccc1F)C1CC1 (centres undefined) | -4.81
Cc1c(NC(=O)c2ccc(Br)cc2)c(C(=O)N(C)C)nn1C | 3.65
COc1cccc(F)c1C(=O)N1C[C@@H](CN(C)CCO)[C@@H](CO)C1 | -5.88
Cc1cccc(S(=O)(=O)N2CSCC2C(=O)NCC2CC2)c1 (centres undefined) | -6.14
COC(=O)c1cccc(C(=O)N2CCN(C(=O)N(C)C)CC2(C)C)c1 | 11.9
Cc1noc(C)c1CN1CCN(c2ccnc(-c3ccccc3)n2)CC1 | 6
Cc1nc(CC(=O)N2CCCC2c2nc(C(C)C)no2)cs1 (centres undefined) | 4.33
COC1COC2(CCN(Cc3ccccc3F)CC2)C1 (centres undefined) | -5.58
CN(C)C(=O)CN1CCC2(CCN(S(=O)(=O)C3CC3)CC2)C1=O | 6.32
CC(Cc1ccccn1)N(C)C(=O)c1ncc[nH]1 (centres undefined) | 3.04
Cc1c(C(=O)N2CCC(C(=O)c3nc4ccccc4s3)CC2)cnn1C | 6.32
O=C1CC(C(=O)Nc2nnc(-c3cccs3)[nH]2)c2ccccc2N1 (centres undefined) | -0.921
CNCCNc1ccc(-c2nc(-c3cccc(OC)c3OC)no2)cn1 | -2.4
CC(C)NC(=O)NC[C@H]1OC[C@@H](NCc2ccccc2O)[C@@H]1O | -1.69
CN(Cc1cnn(C)c1)C(=O)CCc1ccc2c(c1)OCO2 | -2.59

SMILES | cytotoxicity at 10 µM [%]
CCOC(=O)c1ccc(CNC(=O)c2ccc(C)nc2)o1 | 10.6
CNCC(=O)N1CCC(c2cccc(Oc3ccccc3)n2)CC1 | -11.7
CCN(C(C)=O)C1CCN(c2nccc(C3CCCC3)n2)C1 (centres undefined) | -5.35
O=C1Nc2ccccc2C12CCCN(Cc1ccc3c(c1)OCCO3)C2 (centres undefined) | 0.529
CCc1ccc(CNc2cc(-c3ccoc3C)nn2CCO)o1 | 0.485
CNCC[C@H]1CC(C)(C)Oc2ccc(OC)cc21 | 0.942
O=C(c1cscn1)N1CC[C@@H]2[C@@H]1CCN2c1ccccn1 | 5.95
CCN(CCNCc1cccc(C#N)c1)C1CC1 | -11.3
COc1c(CNCCc2c[nH]c3cc(F)ccc23)c(C(C)C)nn1C | 4.64
Cc1cc(C(=O)Nc2ccc(CN3CCOCC3)cn2)n(C)n1 | 3.86
CN1CC(NC(=O)CCCc2cc(Cl)sc2Cl)CCC1=O (centres undefined) | -5.01
CC(=O)N1[C@H](Cn2cncn2)C[C@@H]2CN(CC3CC3)CC[C@@H]21 | -3.64
CCCOCC(=O)NC1CCc2nc(C)cn2C1 (centres undefined) | -2.88
CN(C)C(=O)Cc1ccc(NCc2nccn2C)cc1 | -8.73
CN(C)C(=O)C1CCN(Cc2csc(C(C)(C)C)n2)CC1 | -23
CCOC(=O)c1nc(CC(=O)Nc2ccccc2)no1 | 6.96
Cc1ncc(-c2ccccn2)c(CCNC(=O)C2CCCC2)n1 | 16.4
CC(C)Oc1ncc(C(=O)N2CCCC(C(=O)O)C2)cc1Cl (centres undefined) | -6.94
CC(=O)Nc1ccc(SCC(=O)NCC2CCCO2)nn1 (centres undefined) | -16.7
CC(C)Cc1noc(CN2CCN(S(C)(=O)=O)CC2)n1 | 5.51
CC(C)c1ncc(CN2C[C@@H](CN3CCC(O)CC3)[C@@H](CO)C2)cn1 | -7.79
CN(CCc1cn[nH]c1)C(=O)CCc1ccc(Cl)cc1 | 1.82

SMILES | cytotoxicity at 10 µM [%]
C=Cc1ccc(CN2C(=O)C3(CCNCC3)Nc3ccccc32)cc1 | 3.39
CN(C)CC1CSCCCN1C(=O)c1cccc(C(F)(F)F)c1 (centres undefined) | -5.03
CC(O)CN1CCC(CNCc2ccccc2Cl)CC1 (centres undefined) | -11.9
Cc1ccc(C(=O)N2CCCC2c2nnc3n2CCCCC3)o1 (centres undefined) | -6.05
CS(=O)(=O)NC[C@]12COC[C@H]1CN(C(=O)CC1CCCC1)C2 | -101
CCCC(=O)NCCc1nc2cc(-c3ccc(OC)cc3)ncn2n1 | 5.26
Cc1ccc(CN2CC[C@H]3[C@H]2CC(=O)N3c2cccnc2)o1 | 5.67
CC(NC(=O)NCC(C)(C)O)c1ccc(-c2cncnc2)cc1 (centres undefined) | 6.27
CC(C)(C)c1nc(CN2CCOC(Cn3cccn3)C2)no1 (centres undefined) | -18.5
Cc1nc(C)c(C(=O)N2CCc3c(Cl)cccc32)o1 | -1.55
Cc1cc(-c2cccc3c2CCNC3)cnc1-n1cnnc1 | -0.972
Cc1ccc(N2C(=O)N[C@@H]3CCN(C(=O)C4CC4)[C@@H]3C2=O)cc1 | 3.85
CCN(Cc1ccoc1)C(=O)c1cc(S(N)(=O)=O)c(C)o1 | -2.98
CS(=O)(=O)c1ccc(CNc2nccc(C(F)(F)F)n2)cc1 | -23.2
COc1ccc(CNCc2cc(Br)c3c(c2)OCO3)cc1 | 12.1
NC(=O)C1CCN(C(=O)c2ccc(OCc3cscn3)cc2)CC1 | -10.6
O=C1CC(c2ccc(C(=O)O)cc2)c2ncn(-c3ccc(F)cc3)c2N1 (centres undefined) | -3.67
CC(C)COCC(NC(=O)c1cc[nH]n1)c1ccco1 (centres undefined) | -4.72
CN(CC(=O)N(CCC#N)c1ccccc1)C1CCc2ccccc21 (centres undefined) | 3.15
Clc1snnc1CN1CCCC1Cn1cccn1 (centres undefined) | -17.9
CC1=N[C@@]2(CC[C@@H]3CN(CC4CC4)C[C@@H]32)C(=O)N1CC(C)C | -84
